# Sampled rows, rich in hits. Any-hit rate of the full collection: about 2%.
# CHRM1 antagonist = human M1 muscarinic receptor antagonists, primary screen, CHO-K1 cells, Fluo-8 calcium fluorescence, 1536-well | Muscarinic acetylcholine receptor M1 (Homo sapiens), P11229 | CHO-K1 hM1, ACh EC80 antagonist | inhibition, % at 3 µM | hit rate 1.3% among 360,000 | AID 588852, 2011;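 active = percent inhibition above its own plate's cutoff, namely the mean of that plate's compound wells plus 3 SD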;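 note: peak over basal fluorescence ratio during 140 s after agonist addition; 0% = ACh EC80 plus DMSO and 100% = DMSO alone without agonist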
# M5 antag = human M5 muscarinic receptor antagonists, primary screen, CHO cells, Fluo-8 calcium fluorescence. Muscarinic acetylcholine receptor M5 (Homo sapiens), P08912. CHO-hM5 cells, ACh EC80. inhibition, % at 3 µM. hit rate 0.59% among 360,000;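 active = inhibition above a per-plate cutoff, the mean of that plate's test compounds plus 3 SD, cut at about 27% in these data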;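 note: 0% = acetylcholine EC80 with DMSO and 100% = DMSO without agonist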
# Target sequence (P08912 whole entry, looked up): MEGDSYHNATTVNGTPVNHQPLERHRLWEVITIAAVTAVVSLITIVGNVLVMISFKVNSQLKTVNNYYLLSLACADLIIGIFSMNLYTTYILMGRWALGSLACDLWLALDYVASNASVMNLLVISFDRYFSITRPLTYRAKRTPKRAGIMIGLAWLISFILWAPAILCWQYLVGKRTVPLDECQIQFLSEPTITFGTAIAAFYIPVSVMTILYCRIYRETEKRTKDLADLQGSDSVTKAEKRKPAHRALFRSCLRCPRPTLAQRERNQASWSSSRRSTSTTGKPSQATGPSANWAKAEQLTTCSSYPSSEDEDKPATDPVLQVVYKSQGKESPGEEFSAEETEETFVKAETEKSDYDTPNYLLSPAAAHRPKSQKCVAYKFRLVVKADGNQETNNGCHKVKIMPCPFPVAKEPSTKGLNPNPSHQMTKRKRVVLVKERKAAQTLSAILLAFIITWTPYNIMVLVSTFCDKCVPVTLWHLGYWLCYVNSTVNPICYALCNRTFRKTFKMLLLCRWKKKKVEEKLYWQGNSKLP
# M1 ag = human M1 muscarinic receptor agonists, primary screen, Fluo-8 calcium fluorescence, CHO-K1 cells, HTS. hit rate 0.33% among 360,000. activation, % at 3 µM. CHO-K1 hM1, agonist mode; 0% DMSO, 100% acetylcholine EC100;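 active = activation above the run's mean compound activation plus 3 SD, cut at about 16% in these data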;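 note: peak over basal fluorescence ratio within a 140 s kinetic read after compound addition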
# M5 PAM = human M5 muscarinic receptor positive allosteric modulators, primary screen, CHO-K1 cells, Fluo-8 calcium fluorescence; Muscarinic acetylcholine receptor M5 (Homo sapiens), P08912; CHO-K1 hM5, ACh EC20 PAM; 0% = ACh EC20, 100% = ACh EC100; activation, % at 3 µM; hit rate 0.3% among 360,000;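 active = activation above the run cutoff, the mean activation of all test compounds plus 3 SD, cut at about 18% in these data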
#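 System: CHO-K1 hM5 cells. Reagent: acetylcholine, EC20 level. Compound dosing: single dose, 3 µM nominal final test concentration. Timing: Post-acetylcholine fluorescence recording 140 s. Detection: Fluo-8 calcium fluorescence. Read-out: % activation, ACh-normalized. Benchmarks: ACh EC20 and EC100 wells. Repeats: singlicate, one well per test compound.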
# CHRM5 agonist = human M5 muscarinic receptor agonists, primary screen, CHO-K1 cells, Fluo-8 calcium fluorescence | AID 624037, 2012 | activation, % at 3 µM | Muscarinic acetylcholine receptor M5 (Homo sapiens), P08912 | hit rate 0.19% among 360,000 | CHO-K1 hM5 cells; 0% DMSO wells, 100% maximal acetylcholine response;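 active = activation above the run's mean over test compounds plus 3 SD, cut at about 23% in these data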;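 note: signal is peak over basal fluorescence ratio across the kinetic read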
# CHRM1 PAM = human M1 muscarinic receptor positive allosteric modulators, primary screen, CHO-K1 cells, Fluo-8 calcium fluorescence, 1536-well; Muscarinic acetylcholine receptor M1 (Homo sapiens), P11229; CHO-K1 hM1, ACh EC20; 0% = ACh EC20, 100% = maximal ACh; activation, % at 3 µM; hit rate 0.088% among 360,000; AID 588819, 2011; in the data active = activation above about 19%, passing the limit was not always enough
# * hit, by the source's call; x = not tested or not shown.
SMILES,CHRM1 antagonist,M5 antag,M1 ag,M5 PAM,CHRM5 agonist,CHRM1 PAM
CC(C)NC(=O)Nc1ccc2c(c1)C(=O)N([C@H](C)CO)C[C@H](C)[C@@H](CN(C)Cc1ccc(C(F)(F)F)cc1)OCCCC[C@H](C)O2,-1.9,1.5,-8.1,-1.7,0.4,-2.1
CC(C)(C)c1ccc(CC(=O)N2CCC2(C)C(=O)NCc2cccs2)cc1 (stereo not given),-15.8,4.2,1.2,-3.3,1.9,-0.1
Cc1c(C(=O)NCCCN2CCCC2=O)oc2ccc(S(=O)(=O)N3CCOCC3)cc12,-12.6,7.7,-0.3,-1.0,-2.7,9.0
COc1ccc(CC(=O)N(C)c2ccccc2)cc1S(=O)(=O)N1CCOCC1,-1.2,5.2,-4.4,-5.8,1.0,-4.8
CCSc1ncc(Cl)c(C(=O)Nc2ccc(S(=O)(=O)Nc3onc(C)c3C)cc2)n1,-10.5,47.5*,3.7,3.3,3.9,21.9*
CC1(C)CC[C@]2(C(=O)n3ccnc3)CC[C@]3(C)[C@H](C(=O)C=C4[C@@]5(C)C=C(C#N)C(=O)C(C)(C)[C@@H]5CC[C@]43C)[C@@H]2C1,-5.3,14.7,-0.8,-6.9,1.7,-0.7
NC(=O)C1=C(c2ccccc2)c2ccccc2C1=O,5.5,17.2,8.8,-1.2,-1.8,3.0
O=C1/C(=C\c2ccco2)SC(=S)N1Cc1ccccc1,-3.7,-3.5,-2.1,-3.0,-0.2,-5.3
COc1ccc(NS(=O)(=O)c2ccc(OCC(=O)N3CCOCC3)cc2)cc1,3.1,15.0,-0.1,-7.3,0.4,-2.3
O=C1c2ccccc2C(c2nnnn2-c2ccc3c(c2)OCCO3)N1CCc1ccccc1F (stereo not given),x,3.5,x,-4.2,3.8,x
CC(C)(C)c1ccc(S(=O)(=O)NC(=O)C2(C)CCN2C(=O)Cc2cccc3ccccc23)cc1 (stereo not given),-10.4,-4.4,-2.0,0.9,1.5,7.4
O=C(CN1CCOCC1)Nc1ccccc1-c1ccccc1,2.6,-5.8,-4.4,-1.7,-1.3,5.6
CCC(=O)c1ccc(OCC(=O)Nc2nc(C)cs2)cc1,-9.7,12.8,0.7,1.3,2.7,3.8
CCc1nc2ccc(C(=O)N3CCN(C(=O)c4ccco4)CC3)cn2c1N(C)C(=O)C1CCCCC1,1.8,8.5,-2.6,0.0,2.6,2.3
Cc1ccc(S(=O)(=O)N2CCC(c3nnc(SCCN4CCCC4)n3C)CC2)cc1,25.6*,7.7,-10.8,-5.0,-7.4,-22.5
CN(C)c1nc(=NCc2cccs2)ss1,0.2,23.8,3.1,-7.2,4.0,-2.0
O=C1c2cccc3c([N+](=O)[O-])ccc(c23)C(=O)N1c1nccs1,24.0*,16.1,-7.0,-7.6,-5.3,-13.7
O=C(NCCN1CCC(n2c(=O)[nH]c3ccccc32)CC1)C(c1ccccc1)c1ccccc1,x,36.7*,x,-24.0,-4.0,x
CC(C)Oc1cccc(C(=O)C2CCCN(Cc3ccc(Oc4ncccn4)cc3)C2)c1 (stereo not given),83.2*,12.0,-8.8,-3.5,-15.4,-28.0
C[C@H](CO)N1C[C@H](C)[C@@H](CN(C)S(=O)(=O)c2ccccc2)OCc2cn(nn2)CCCC1=O,24.4*,10.9,-7.9,-5.0,-1.4,-13.4
Cc1cccn2c(=O)nc(SCC(=O)N3CCC(Cc4ccccc4)CC3)nc12,14.1,4.2,19.7*,-0.9,-2.5,-3.0
CN(CC(=O)Nc1ccc(Cl)cc1)CC(=O)N1CCc2ccccc21,-0.5,-4.0,-4.5,1.1,-1.2,0.8
COc1ccc(/C=N/NC(=O)/C(=C/c2ccccc2)CCO)cc1,2.1,9.2,-4.8,-3.6,-1.4,29.0*
Nc1ccc(-c2nc3ccccc3[nH]2)cc1,-13.0,-0.4,-2.3,-2.7,0.6,11.0
O=C(NCc1ccc2c(c1)OCO2)c1[nH]c(C(F)(F)F)nc1-c1ccccc1,-24.1,4.8,-1.1,4.2,-0.2,0.2
SMILES,CHRM1 antagonist,M5 antag,M1 ag,M5 PAM,CHRM5 agonist,CHRM1 PAM
Cn1cnc2ncnn2c1=S,-11.9,-5.5,-0.6,6.1,0.4,13.2
CCN1CCN(c2ncnc3scc(-c4ccc(C)c(C)c4)c23)CC1,84.6*,45.9*,-11.4,-18.5,-7.9,-31.8
COc1ccc(NC(=O)Nc2cccc([N+](=O)[O-])c2)cc1Cl,15.9,30.6*,2.0,-18.6,4.7,-10.4
OC(c1cccc(Cl)c1)c1nc(-c2ccoc2)cs1 (stereo not given),-8.9,0.4,-5.5,1.6,-0.4,7.7
COc1ccccc1CN1CCC(CNS(=O)(=O)c2cc(-c3cc(C)no3)ccc2C)CC1,66.2*,-1.2,-2.7,-0.5,-6.6,-24.4
O=C(CCNC(=O)C1CCN(S(=O)(=O)c2ccc(F)cc2)CC1)NCc1ccccn1,2.1,6.2,-2.1,-7.8,1.2,-0.8
Cn1c(SCCN2CCCC2)nnc1C1CCN(S(=O)(=O)c2ccc(F)cc2)CC1,32.6*,4.2,-11.8,-1.5,-6.9,-23.6
O=[N+]([O-])c1ccccc1/C=C/CN1CCCCC1,45.1*,-16.7,-8.1,-3.6,-11.1,-21.4
O=C(CCCCCn1c(=S)[nH]c2ccc(Br)cc2c1=O)NCC1CCCO1 (stereo not given),-3.6,3.4,-4.2,-3.6,2.0,3.5
COc1ccc(C(=O)/C=C2/C(=O)Nc3ccccc32)cc1OC,33.4*,3.3,18.1*,4.5,8.2,23.8
CC(=O)Nc1cc(-c2ccc(CO)cc2)cn2c(-c3ccc(F)c(Cl)c3)cnc12,-2.6,8.1,-0.3,-6.2,-1.7,-1.9
Cc1ccc(S(=O)(=O)N2C[C@H]3C(=O)C[C@@H](c4ccc(Cl)cc4)N(S(=O)(=O)c4ccccc4C)[C@H]3C[C@H]2c2cccc(Cl)c2)cc1,-4.7,-3.8,-1.1,-3.4,1.6,-1.1
COc1ccccc1Cc1c(-c2ccc(C#N)cc2)nc2ccc(Br)cn12,-27.1,7.1,-3.2,-3.1,0.1,3.1
CC1(C(=O)NC2CCCCCC2)CCN1C(=O)C1(c2ccccc2)CC1 (stereo not given),-6.8,3.4,-8.0,-0.3,-1.7,3.1
CCCNC(=O)C1(C)CCN(Cc2ccc(OCc3ccccc3)cc2)C1 (stereo not given),15.1,9.5,-4.9,-4.4,-6.9,-18.7
